High-throughput results (PubChem)
Most compounds without a hit are left out; they make up all but 2.5% or so of the library.
TCR-CD3 inh = human TCR-CD3 binding inhibition. hit rate 0.37% among 360,000. TAMRA-labeled TCR probe fluorescence, biochemical. inhibition, % at 9.4 µM; in the data active = inhibition above about 19%;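 also: recombinant mutant TCR 2C K166C tagged with TAMRA read by polarization; 0% = receptor in buffer alone and 100% = receptor with positive control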
PRMT1 inh = blocks human protein arginine methyltransferase 1. recombinant PRMT1, activity-based probe fluorescence polarization. Q99873. AID 652257. inhibition, % at 2.79 µM. hit rate 1.3% among 370,000;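 active = inhibition above about 21% made by adding two undisclosed values, limit read from the data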
HTRA1 inh = inhibitors of human serine peptidase HTRA1. hit rate 0.5% among 340,000. inhibition, % at 5.96 µM. recombinant HTRA1, FP-rhodamine activity-based probe, fluorescence polarization. Q92743. AID 504803; in the data active = inhibition above about 36%;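 also: 0% = enzyme with DMSO and 100% = wells lacking enzyme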
SIAE inh = inhibitors of human sialic acid acetylesterase SIAE. hit rate 0.69% among 370,000. inhibition, % at 9.66 µM. SIAE FP-Rh probe binding, fluorescence polarization;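 active = inhibition above a cutoff: mean of compounds within the control limits plus 3 SD of those, cut at about 17% in these data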;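 also: 0% = plate median of compound wells and 100% = probe without SIAE protein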
mABHD4 FP = ABHD4 (mouse) inhibition, primary FP screen; purified mABHD4, FP-Rh probe fluorescence polarization; hit rate 0.54% among 370,000; Q8VD66; inhibition, % at 8.92 µM;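 active = inhibition exceeding the mean over every tested compound plus 3 SD, cut at about 30% in these data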;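 also: 0% = plate median of compound wells and 100% = S159A mutant with DMSO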
Target sequence (Q8VD66 whole entry, looked up): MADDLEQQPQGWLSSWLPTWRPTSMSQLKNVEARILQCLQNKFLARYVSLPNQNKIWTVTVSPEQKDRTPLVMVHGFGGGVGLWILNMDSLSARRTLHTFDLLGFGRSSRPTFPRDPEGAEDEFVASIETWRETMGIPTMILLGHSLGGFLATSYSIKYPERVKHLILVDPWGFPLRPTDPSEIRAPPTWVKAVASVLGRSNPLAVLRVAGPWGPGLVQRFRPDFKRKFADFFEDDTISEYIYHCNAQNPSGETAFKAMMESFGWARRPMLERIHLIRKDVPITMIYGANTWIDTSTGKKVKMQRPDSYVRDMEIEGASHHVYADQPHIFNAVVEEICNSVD
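Test system: mABHD4 protein | Buffer or medium: HEPES pH 7.0 buffer, 150 mM NaCl, 0.01% Pluronic F-127 | Probe or stimulus: FP-Rh fluorescent activity-based probe, added after compound pre-incubation | Timing: Pre-incubation 45 min, probe exposure 60 min, at 25 °C | Technique: Fluorescence polarization, excitation 525 nm, emission 598 nm, BODIPY TMR filters | Repeats: Single well per compound (singlicate)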
PRMT1 confirm = PRMT1 (human) inhibition, FP confirmation; hit rate 42% among 3,300; inhibition, % at 2.79 µM; shares compounds with PRMT1 inh; recombinant His-PRMT1, activity-based probe fluorescence polarization;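 active = mean inhibition across replicates above the hit cutoff derived for the earlier primary screen, cut at about 22% in these data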
Starred values were filed as active, the others as inactive; . = not tested or not shown.

SMILES | TCR-CD3 inh | PRMT1 inh | HTRA1 inh | SIAE inh | mABHD4 FP | PRMT1 confirm
CSCCC(NC(=O)c1ccccc1Br)C(=O)NNC(=O)c1ccco1 (stereo unspecified) | -1 | 3 | -2 | -1 | 1 | .
O=[N+]([O-])c1ccc(S(=O)(=O)N2CCSC2c2ccco2)cc1 (stereo unspecified) | -2 | 46* | 3 | 6 | 6 | 33*
COc1cc(/C=N/NC(=O)Cn2ccc(C(F)(F)F)n2)cc(OC)c1OC | -1 | 1 | -8 | -3 | 1 | .
Cc1ccccc1CS(=O)(=O)c1nnc([C@H](Cc2ccccc2)NC(=O)OC(C)(C)C)o1 | 2 | 38* | -4 | 2 | 10 | 26*
COc1ccc(S[C@]2(C(=O)N3CCOCC3)CC(=O)N(C(=O)c3ccccc3)[C@@H]2c2ccc(OC)cc2)cc1 | . | 80* | . | 8 | 2 | 77*
CC1(C)CCC[C@]2(C)[C@H]3Cc4cc(O)ccc4O[C@]3(C)CC[C@@H]12 | -1 | 4 | -2 | -1 | -6 | .
CCC(=O)Nc1cccc(C2=NOC3(C2)C[C@@H](C(N)=O)N(C(=O)C(c2ccccc2)c2ccccc2)C3)c1 (stereo partly specified) | 2 | 3 | -20 | -3 | -13 | .
COC(=O)CCCC(=O)N1CCCC(CNS(=O)(=O)c2ccc(OC)cc2)C1 (stereo unspecified) | 2 | 3 | -3 | -1 | 4 | .
COc1ccc2[nH]c(C)c(CCN(Cc3cccs3)C(=S)Nc3ccc(F)cc3)c2c1 | . | . | 18 | . | . | .
COc1ccc(Nc2ccc(C(N)=O)cc2[N+](=O)[O-])cc1 | -5 | -4 | 5 | -2 | 1 | .
COCCNC(=O)c1cc(-c2ccccc2)sc1N | -2 | 32* | . | 1 | 2 | -2
COC(=O)c1cccc(Cn2c(Cl)c(/C=N/Nc3ccccc3C)sc2=O)c1 | 4 | 79* | -3 | 4 | 4 | 1
CC(C)CC1CC(C)(c2csc(NNC(=O)c3ccccc3)n2)OC1=O (stereo unspecified) | 4 | 42* | -12 | 11 | 12 | -3
Cn1c(NNC(=O)C2CCCCC2)cc(=O)n(C)c1=O | 0 | -3 | 2 | 9 | 6 | .
COc1ccccc1N1C(=O)CC(Sc2n[nH]c(-c3cccc(C)c3)n2)C1=O (stereo unspecified) | 6 | 88* | 2 | 3 | 5 | 73*
Cc1ccc2nc(N3C(=O)C(O)=C(C(=O)c4ccco4)C3c3cccs3)sc2c1 (stereo unspecified) | 2 | 35* | -32 | 0 | 11 | 12
COc1ccc2[nH]c(S(=O)Cc3ncc(C)c(OC)c3C)nc2c1 (stereo unspecified) | -5 | 34* | -2 | -1 | 9 | -4
CC(=O)Nc1ccc(SCCN2CC[C@@H](C(C)(C)C)CCC2=O)cc1 | 3 | 41* | 1 | 2 | 0 | 43*
NC(=O)CC[C@H](NC(=O)c1ccc(F)cc1)C(=O)OCC(=O)NCc1ccc(F)cc1 | 4 | -3 | 6 | -14 | -7 | .
CCc1ccc[n+](-c2[nH]c(=O)sc2/C=N/N=C(\[O-])CCn2c3ccccc3c3ccccc32)c1 | -6 | 11 | 14 | -5 | 7 | .
CC(=O)N(c1cccc(C)c1)C1SC(=O)N(c2ccccc2)C1=O (stereo unspecified) | -1 | 32* | -1 | -8 | -2 | 23*
O=C(CSC1=NC(=O)C(Cc2ccccc2)C(=O)N1)NC1CCCCC1 (stereo unspecified) | -9 | 6 | 2 | 3 | 1 | .
CCOC(=O)c1c(NC(C)=O)sc2c1CCC(C=O)=C2Sc1ccccc1 | -4 | 31* | -11 | 9 | 12 | 3
Cc1ccc(N=Cc2c(O)n(C)c(=O)n(C)c2=O)nc1 | 2 | 29* | 2 | 0 | -1 | -5
Cc1cccc(NC(=O)C(NS(=O)(=O)c2ccc3c(c2)CCC(=O)N3)c2ccccc2)n1 (stereo unspecified) | -1 | 47* | -13 | 6 | 6 | 48*
SMILES | TCR-CD3 inh | PRMT1 inh | HTRA1 inh | SIAE inh | mABHD4 FP | PRMT1 confirm
CCN=C(NCC)SC1CC(=O)N(c2ccc(OC)cc2)C1=O (stereo unspecified) | -2 | 2 | 7 | -3 | 5 | .
Cc1ccc(-n2c(C)cc(=O)cc2C)c(C)c1 | 4 | 3 | 1 | 3 | -2 | .
Cc1nnc(SCC2=C(C(=O)O)N3C(=O)C(NC(=O)Cn4nc(C(F)F)c(Cl)c4C)C3SC2)s1 (stereo unspecified) | 3 | 28* | -11 | 2 | 6 | 39*
CCSc1nnc(N2C(=O)C(O)=C(C(=O)c3ccco3)C2c2cccc(OC)c2)s1 (stereo unspecified) | -3 | 31* | -5 | -5 | -10 | 17
CCN1CCN(CCC(=O)Nc2cc(OC)cc(OC)c2)CC1 | 5 | -1 | 0 | 8 | 0 | .
O=C(CCN1C(=O)/C(=C\c2cccs2)SC1=S)Nc1ccc(C(=O)O)cc1 | -6 | 0 | -8 | -5 | -22 | .
Cc1sc2nc(SCC(=O)Nc3cccc(S(N)(=O)=O)c3)[nH]c(=O)c2c1C | 1 | 27* | -2 | 9 | 0 | 1
Cc1ccccc1N/N=C/c1sc(=O)n(Cc2cccc(C(=O)O)c2)c1Cl | 3 | 75* | 7 | -15 | 11 | 5
CCOc1ccccc1NC(=O)COC(=O)C(CC)c1ccccc1 (stereo unspecified) | -1 | -2 | -6 | -2 | -16 | .
CC(=O)c1cccc(OCc2cc(C(=O)N(C)Cc3ccc(C)o3)no2)c1 | 4 | 32* | 1 | -3 | 2 | 47*
Cc1cc[n+](-c2[nH]c(=O)sc2/C=N/N=C(\[O-])c2ccccc2)cc1C | -7 | 62* | 4 | 4 | 9 | 38*
Nc1nnc(SC2CC(=O)N(c3ccccc3)C2=O)s1 (stereo unspecified) | -6 | 75* | -1 | 2 | 5 | 73*
CNC(=O)C(C)Sc1ccc(S(=O)(=O)N2CCOCC2)cn1 (stereo unspecified) | 1 | 1 | 6 | 1 | 3 | .
C=CCC(C(=O)OC)(C(=O)OC)c1ccccc1[N+](=O)[O-] | 6 | 5 | 1 | -6 | 8 | .
COc1ccccc1C(=O)N/C(=C/c1ccco1)C(=O)Nc1cccc(C(=O)O)c1 | 6 | 28* | -10 | 4 | 17 | 8
Cc1cc(/C=C2\Sc3ccccc3N2C)cc(C)[n+]1CC1CCCO1 (stereo unspecified) | -6 | 100* | . | -1 | -7 | -1
S=c1[nH]nc(-c2cc(-c3ccccc3)n[nH]2)n1/N=C/c1c(Cl)cccc1Cl | -2 | 6 | -10 | -16 | 8 | .
COc1ccc(Cc2c(-c3ccco3)nc3ccc(Cl)cn23)c(C)c1 | 2 | 27* | . | 3 | 10 | 15
CC(C)CC(NC(=O)c1ccccc1)C(=O)N/N=C/c1ccco1 (stereo unspecified) | 6 | -1 | 1 | -1 | -2 | .
